Measurements as given in ChEMBL document CHEMBL2177094, “Structure dependence of long-chain [18F]fluorothia fatty acids as myocardial fatty acid oxidation probes” (J Med Chem, 2012).

Legend:
Heart [1] = test: Drug uptake in overnight fasted Sprague-Dawley rat heart at 9 to 11 MBq, iv at 5 mins by microPET analysis; format: ADME, organism-based; settings: in vivo
How it was run: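 Female rats fasted overnight, under isoflurane. 18F-labelled tracer (9–11 MBq) given into a tail vein. Dynamic PET acquisition over the upper thorax for 50 min, then a static whole-body scan 55–115 min post-injection. 2–5 rats per tracer.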

Muscle tissue [2] = test: Biodistribution in overnight fasted Sprague-Dawley rat muscle pellet fraction at 0.7 to 1.4 MBq, iv preincubated with POCA for 2 hrs before compound administration measured at 120 mins post treatment by Folch-type extraction method; format: ADME, organism-based; settings: in vivo
How it was run: (§1)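 Female Sprague-Dawley rats, fasted overnight, under isoflurane (3.5% induction, 1.5% maintenance). [18F] tracer in 0.5–1.0% BSA/saline was given by tail vein. POCA group: 30 mg/kg i.p. 120 min before tracer. About 0.5 g tissue was homogenized and sonicated in chloroform/methanol (2:1) at 0 °C, then 40% urea and 5% H2SO4 were added and spun 10 min at 1,800 g. Aqueous, organic and pellet fractions were counted as % of total.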

Muscle tissue [3] = test: Biodistribution in overnight fasted Sprague-Dawley rat muscle organic fraction at 0.7 to 1.4 MBq, iv preincubated with POCA for 2 hrs before compound administration measured at 120 mins post treatment by Folch-type extraction method; format: ADME, organism-based; settings: in vivo; how it was run: as §1
Heart [4] = test: Biodistribution in overnight fasted Sprague-Dawley rat heart pellet fraction at 0.7 to 1.4 MBq, iv preincubated with POCA for 2 hrs before compound administration measured at 120 mins post treatment by Folch-type extraction method; format: ADME, organism-based; settings: in vivo; how it was run: as §1
Heart [5] = test: Biodistribution in overnight fasted Sprague-Dawley rat heart aqueous fraction at 0.7 to 1.4 MBq, iv preincubated with POCA for 2 hrs before compound administration measured at 120 mins post treatment by Folch-type extraction method; format: ADME, organism-based; settings: in vivo; how it was run: as §1
Muscle tissue [6] = test: Biodistribution in overnight fasted Sprague-Dawley rat muscle organic fraction at 0.7 to 1.4 MBq, iv at 120 mins by Folch-type extraction method; format: ADME, organism-based; settings: in vivo, 2 h; how it was run: as §1
Muscle tissue [7] = test: Biodistribution in overnight fasted Sprague-Dawley rat muscle aqueous fraction at 0.7 to 1.4 MBq, iv at 120 mins by Folch-type extraction method; format: ADME, organism-based; settings: in vivo, 2 h; how it was run: as §1
Liver [8] = test: Biodistribution in overnight fasted Sprague-Dawley rat liver aqueous fraction at 0.7 to 1.4 MBq, iv at 120 mins by Folch-type extraction method; format: ADME, organism-based; settings: in vivo, 2 h; how it was run: as §1
Heart [9] = test: Biodistribution in overnight fasted Sprague-Dawley rat heart organic fraction at 0.7 to 1.4 MBq, iv preincubated with POCA for 2 hrs before compound administration measured at 30 mins post treatment by Folch-type extraction method; format: ADME, organism-based; settings: in vivo, 0.5 h; how it was run: as §1
Muscle tissue [10] = test: Biodistribution in overnight fasted Sprague-Dawley rat muscle organic fraction at 0.7 to 1.4 MBq, iv at 30 mins by Folch-type extraction method; format: ADME, organism-based; settings: in vivo, 0.5 h; how it was run: as §1
Muscle tissue [11] = test: Biodistribution in overnight fasted Sprague-Dawley rat muscle pellet fraction at 0.7 to 1.4 MBq, iv at 30 mins by Folch-type extraction method; format: ADME, organism-based; settings: in vivo, 0.5 h; how it was run: as §1
Muscle tissue [12] = test: Biodistribution in overnight fasted Sprague-Dawley rat muscle aqueous fraction at 0.7 to 1.4 MBq, iv at 30 mins by Folch-type extraction method; format: ADME, organism-based; settings: in vivo, 0.5 h; how it was run: as §1
Liver [13] = test: Biodistribution in overnight fasted Sprague-Dawley rat liver pellet fraction at 0.7 to 1.4 MBq, iv at 30 mins by Folch-type extraction method; format: ADME, organism-based; settings: in vivo, 0.5 h; how it was run: as §1
Heart [14] = test: Biodistribution in overnight fasted Sprague-Dawley rat heart pellet fraction at 0.7 to 1.4 MBq, iv at 30 mins by Folch-type extraction method; format: ADME, organism-based; settings: in vivo, 0.5 h; how it was run: as §1
Muscle tissue [15] = test: Drug uptake in overnight fasted Sprague-Dawley rat muscle at 0.7 to 1.4 MBq, iv preincubated with POCA for 2 hrs before compound administration measured at 120 mins post treatment; format: ADME, organism-based; settings: in vivo
How it was run: (§2)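 Female rats fasted overnight, under isoflurane (3.5% induction, 1.5% maintenance). 18F-labelled tracer formulated in 0.5–1.0% BSA/saline, injected via tail vein. Tissues harvested at 30 or 120 min, weighed, gamma-counted, decay-corrected. Uptake expressed as % dose kg/g, i.e. tissue CPM × body wt (kg) × 100 / (tissue wt (g) × dose CPM). POCA groups received 30 mg/kg i.p. 2 h before tracer. n = 5–6.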

Kidney = test: Drug uptake in overnight fasted Sprague-Dawley rat kidney at 0.7 to 1.4 MBq, iv preincubated with POCA for 2 hrs before compound administration measured at 120 mins post treatment; format: ADME, organism-based; settings: in vivo; how it was run: as §2
Lung [16] = test: Drug uptake in overnight fasted Sprague-Dawley rat lung at 0.7 to 1.4 MBq, iv preincubated with POCA for 2 hrs before compound administration measured at 120 mins post treatment; format: ADME, organism-based; settings: in vivo; how it was run: as §2
Blood [17] = test: Drug uptake in overnight fasted Sprague-Dawley rat blood at 0.7 to 1.4 MBq, iv preincubated with POCA for 2 hrs before compound administration measured at 120 mins post treatment; format: ADME, organism-based; settings: in vivo
How it was run: (§3)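 Overnight-fasted female Sprague-Dawley rats under isoflurane received the [18F] tracer in 0.5–1.0% BSA/saline by tail vein. POCA group: 30 mg/kg i.p. 2 h before tracer. Tissues were excised at 30 or 120 min, weighed and gamma-counted with decay correction. Uptake = % dose kg/g, i.e. CPM tissue × body wt (kg) × 100 / (tissue wt (g) × CPM dose). n = 5–6.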

Muscle tissue [18] = test: Drug uptake in overnight fasted Sprague-Dawley rat muscle at 0.7 to 1.4 MBq, iv at 120 mins; format: ADME, organism-based; settings: in vivo, 2 h; how it was run: as §2
Heart [19] = test: Drug uptake in overnight fasted Sprague-Dawley rat heart at 0.7 to 1.4 MBq, iv at 120 mins; format: ADME, organism-based; settings: in vivo, 2 h; how it was run: as §3
Lung [20] = test: Drug uptake in overnight fasted Sprague-Dawley rat lung at 0.7 to 1.4 MBq, iv at 120 mins; format: ADME, organism-based; settings: in vivo, 2 h; how it was run: as §2
Muscle tissue [21] = test: Drug uptake in overnight fasted Sprague-Dawley rat muscle at 0.7 to 1.4 MBq, iv preincubated with POCA for 2 hrs before compound administration measured at 30 mins post treatment; format: ADME, organism-based; settings: in vivo, 0.5 h; how it was run: as §2
Bone = test: Drug uptake in overnight fasted Sprague-Dawley rat bone at 0.7 to 1.4 MBq, iv preincubated with POCA for 2 hrs before compound administration measured at 30 mins post treatment; format: ADME, organism-based, Bone element; settings: in vivo, 0.5 h; how it was run: as §3
Liver [22] = test: Drug uptake in overnight fasted Sprague-Dawley rat liver at 0.7 to 1.4 MBq, iv preincubated with POCA for 2 hrs before compound administration measured at 30 mins post treatment; format: ADME, organism-based; settings: in vivo, 0.5 h; how it was run: as §2
Lung [23] = test: Drug uptake in overnight fasted Sprague-Dawley rat lung at 0.7 to 1.4 MBq, iv preincubated with POCA for 2 hrs before compound administration measured at 30 mins post treatment; format: ADME, organism-based; settings: in vivo, 0.5 h; how it was run: as §2
Blood [24] = test: Drug uptake in overnight fasted Sprague-Dawley rat blood at 0.7 to 1.4 MBq, iv preincubated with POCA for 2 hrs before compound administration measured at 30 mins post treatment; format: ADME, organism-based; settings: in vivo, 0.5 h; how it was run: as §3
Brain = test: Drug uptake in overnight fasted Sprague-Dawley rat brain at 0.7 to 1.4 MBq, iv at 30 mins; format: ADME, organism-based; settings: in vivo, 0.5 h; how it was run: as §3
Liver [25] = test: Drug uptake in overnight fasted Sprague-Dawley rat liver at 0.7 to 1.4 MBq, iv at 30 mins; format: ADME, organism-based; settings: in vivo, 0.5 h; how it was run: as §2
Lung [26] = test: Drug uptake in overnight fasted Sprague-Dawley rat lung at 0.7 to 1.4 MBq, iv at 30 mins; format: ADME, organism-based; settings: in vivo, 0.5 h; how it was run: as §2
Blood [27] = test: Drug uptake in overnight fasted Sprague-Dawley rat blood at 0.7 to 1.4 MBq, iv at 30 mins; format: ADME, organism-based; settings: in vivo, 0.5 h; how it was run: as §3

Row | Compound | Drug uptake (Heart [1]) | Drug uptake (Muscle tissue [2]) [%] | Drug uptake (Muscle tissue [3]) [%] | Drug uptake (Heart [4]) [%] | Drug uptake (Heart [5]) [%] | Drug uptake (Muscle tissue [6]) [%] | Drug uptake (Muscle tissue [7]) [%] | Drug uptake (Liver [8]) [%] | Drug uptake (Heart [9]) [%] | Drug uptake (Muscle tissue [10]) [%] | Drug uptake (Muscle tissue [11]) [%] | Drug uptake (Muscle tissue [12]) [%] | Drug uptake (Liver [13]) [%] | Drug uptake (Heart [14]) [%] | Drug uptake (Muscle tissue [15]) [%IDKg/g] | Drug uptake (Kidney) [%IDKg/g] | Drug uptake (Lung [16]) [%IDKg/g] | Drug uptake (Blood [17]) [%IDKg/g] | Drug uptake (Muscle tissue [18]) [%IDKg/g] | Drug uptake (Heart [19]) [%IDKg/g] | further results
1 | O=C(O)CCSCCCC/C=C\CCCCCCCC[18F] | Active | 35.36 | 53.25 | 29.14 | 4.19 | 21.98 | 9.91 | 5.68 | 62.03 | 21.75 | 59.12 | 18.79 | 71.69 | 88.67 | 0.0216 | 0.0611 | 0.0179 | 0.0141 | 0.0171 | 0.8164 | Drug uptake (Lung [20]): 0.0228 %IDKg/g; Drug uptake (Muscle tissue [21]): 0.0297 %IDKg/g; Drug uptake (Bone): 0.1475 %IDKg/g; Drug uptake (Liver [22]): 0.8162 %IDKg/g; Drug uptake (Lung [23]): 0.0458 %IDKg/g; Drug uptake (Blood [24]): 0.0606 %IDKg/g; Drug uptake (Brain): 0.0206 %IDKg/g; Drug uptake (Liver [25]): 1.1847 %IDKg/g; Drug uptake (Lung [26]): 0.0496 %IDKg/g; Drug uptake (Blood [27]): 0.0441 %IDKg/g
2 | O=C(O)CCSCCCCCCCCCCCC[18F] | Active | 32.69 | 48.14 | 24.47 | 7.53 | 34 | 16.17 | 5.32 | 51.9 | 33.56 | 43.18 | 23.24 | 38.21 | 58.8 | 0.0298 | 0.1637 | 0.0472 | 0.0392 | 0.0109 | 0.1069 | Drug uptake (Lung [20]): 0.0183 %IDKg/g; Drug uptake (Muscle tissue [21]): 0.0333 %IDKg/g; Drug uptake (Bone): 0.179 %IDKg/g; Drug uptake (Liver [22]): 0.6197 %IDKg/g; Drug uptake (Lung [23]): 0.0676 %IDKg/g; Drug uptake (Blood [24]): 0.0633 %IDKg/g; Drug uptake (Brain): 0.067 %IDKg/g; Drug uptake (Liver [25]): 0.899 %IDKg/g; Drug uptake (Lung [26]): 0.099 %IDKg/g; Drug uptake (Blood [27]): 0.07 %IDKg/g
